Experimental data reported in ChEMBL document CHEMBL4350996, “C8-substituted pyrido[3,4-d]pyrimidin-4(3H)-ones: Studies towards the identification of potent, cell penetrant Jumonji C domain containing histone lysine demethylase 4 subfamily (KDM4) inhibitors, compound profiling in cell-based target engagement assays” (Eur J Med Chem, 2019).
Substitutions are numbered along the chain they refer to. Calls of active or inactive are those of the source. The calls are words filed in the database; no cut-off is given here.

Key:
[1] = test system: Lysine-specific demethylase 5B (Homo sapiens), Q9UGL1 [H499A,E501A]; assay: Inhibition of full length human catalytically inactive KDM5B H499A/E501A mutant transfected in HeLa cells assessed as change in H3K4Me3 level measured after 24 hrs by cell analyser based immunofluorescence assay
Outline: (§1)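 HeLa cells grown in DMEM with 10% FBS, 37°C, 5% CO₂, seeded 6000 cells/well overnight. Compounds serially diluted 1:3 to 1:5 in medium with 20% FBS, DMSO held constant, then added for 24 h. Histone mark read by immunofluorescence imaging, 10 fields per well at 20X.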

[2] = Drug metabolism in human LNCAP cells assessed as metabolite formation at 10 uM measured upto 120 hrs by UPHLC analysis; assay type: ADME, cell-based
Outline: (§2)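 They were then given 10 μM compound or 0.1% DMSO vehicle. Media and trypsinised cell pellets were collected at 1, 6, 24, 48, 72 and 120 h, frozen at -80 °C, and analysed by UHPLC–Orbitrap MS using full MS/dd-MS² and full MS/AIF.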

[3] = test system: T1, Lysine-specific demethylase 4A (Homo sapiens), O75164 [H188A,E190A]; assay: Inhibition of FLAG tagged full length catalytically inactive human KDM4A H188A/E190A mutant transfected in HeLa cells assessed as change in H3K9Me3 level measured after 24 hrs by cell analyser based immunofluorescence assay; outline: as §1
T1 sequence (whole entry): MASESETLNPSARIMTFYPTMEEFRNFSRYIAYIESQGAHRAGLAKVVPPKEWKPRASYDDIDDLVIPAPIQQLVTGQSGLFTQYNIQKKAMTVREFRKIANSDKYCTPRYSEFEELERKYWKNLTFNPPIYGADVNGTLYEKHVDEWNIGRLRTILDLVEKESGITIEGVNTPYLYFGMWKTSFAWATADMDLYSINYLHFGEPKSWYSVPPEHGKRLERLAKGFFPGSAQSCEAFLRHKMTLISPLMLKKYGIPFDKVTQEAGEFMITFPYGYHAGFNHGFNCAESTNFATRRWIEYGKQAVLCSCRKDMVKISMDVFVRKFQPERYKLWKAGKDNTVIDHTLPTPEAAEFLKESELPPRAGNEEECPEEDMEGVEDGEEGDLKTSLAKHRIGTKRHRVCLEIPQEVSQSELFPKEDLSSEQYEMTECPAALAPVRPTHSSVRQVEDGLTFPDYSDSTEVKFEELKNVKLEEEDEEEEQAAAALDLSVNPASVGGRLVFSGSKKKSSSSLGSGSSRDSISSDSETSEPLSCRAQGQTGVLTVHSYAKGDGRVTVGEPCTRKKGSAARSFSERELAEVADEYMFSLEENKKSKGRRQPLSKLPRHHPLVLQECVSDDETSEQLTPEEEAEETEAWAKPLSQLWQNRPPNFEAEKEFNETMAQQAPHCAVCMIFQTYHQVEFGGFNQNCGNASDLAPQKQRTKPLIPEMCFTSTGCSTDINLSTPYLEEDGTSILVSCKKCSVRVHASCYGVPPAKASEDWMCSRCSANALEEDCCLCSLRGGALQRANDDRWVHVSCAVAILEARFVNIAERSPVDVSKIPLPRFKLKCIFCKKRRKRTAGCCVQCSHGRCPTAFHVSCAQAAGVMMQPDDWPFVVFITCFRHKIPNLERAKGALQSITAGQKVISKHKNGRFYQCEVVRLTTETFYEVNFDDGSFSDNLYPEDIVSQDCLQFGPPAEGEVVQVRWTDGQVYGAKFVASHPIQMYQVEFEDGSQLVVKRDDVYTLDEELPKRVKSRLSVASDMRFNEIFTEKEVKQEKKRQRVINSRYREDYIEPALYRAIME

[4] = Drug uptake in human LNCAP cells at 10 uM measured upto 120 hrs by UPHLC analysis; assay type: ADME, cell-based; conditions: TDE = time-dependent effect; outline: as §2
[5] = biological target: Lysine-specific demethylase 5B (Homo sapiens) (UniProt Q9UGL1); assay: Inhibition of full length human wild type KDM5B transfected in HeLa cells assessed as increase in H3K4Me3 level measured after 24 hrs by cell analyser based immunofluorescence assay
[6] = biological target: T2, Lysine-specific demethylase 4A (Homo sapiens) (UniProt O75164); assay: Inhibition of FLAG tagged full length wild type human KDM4A transfected in HeLa cells assessed as increase in H3K9Me3 level measured after 24 hrs by cell analyser based immunofluorescence assay
T2 sequence (whole entry): T1 sequence (whole entry) with A188H, A190E

Lysine-specific demethylase 5B (Homo sapiens), Q9UGL1 [H499A,E501A], sequence (Q9UGL1 whole entry H499A/E501A): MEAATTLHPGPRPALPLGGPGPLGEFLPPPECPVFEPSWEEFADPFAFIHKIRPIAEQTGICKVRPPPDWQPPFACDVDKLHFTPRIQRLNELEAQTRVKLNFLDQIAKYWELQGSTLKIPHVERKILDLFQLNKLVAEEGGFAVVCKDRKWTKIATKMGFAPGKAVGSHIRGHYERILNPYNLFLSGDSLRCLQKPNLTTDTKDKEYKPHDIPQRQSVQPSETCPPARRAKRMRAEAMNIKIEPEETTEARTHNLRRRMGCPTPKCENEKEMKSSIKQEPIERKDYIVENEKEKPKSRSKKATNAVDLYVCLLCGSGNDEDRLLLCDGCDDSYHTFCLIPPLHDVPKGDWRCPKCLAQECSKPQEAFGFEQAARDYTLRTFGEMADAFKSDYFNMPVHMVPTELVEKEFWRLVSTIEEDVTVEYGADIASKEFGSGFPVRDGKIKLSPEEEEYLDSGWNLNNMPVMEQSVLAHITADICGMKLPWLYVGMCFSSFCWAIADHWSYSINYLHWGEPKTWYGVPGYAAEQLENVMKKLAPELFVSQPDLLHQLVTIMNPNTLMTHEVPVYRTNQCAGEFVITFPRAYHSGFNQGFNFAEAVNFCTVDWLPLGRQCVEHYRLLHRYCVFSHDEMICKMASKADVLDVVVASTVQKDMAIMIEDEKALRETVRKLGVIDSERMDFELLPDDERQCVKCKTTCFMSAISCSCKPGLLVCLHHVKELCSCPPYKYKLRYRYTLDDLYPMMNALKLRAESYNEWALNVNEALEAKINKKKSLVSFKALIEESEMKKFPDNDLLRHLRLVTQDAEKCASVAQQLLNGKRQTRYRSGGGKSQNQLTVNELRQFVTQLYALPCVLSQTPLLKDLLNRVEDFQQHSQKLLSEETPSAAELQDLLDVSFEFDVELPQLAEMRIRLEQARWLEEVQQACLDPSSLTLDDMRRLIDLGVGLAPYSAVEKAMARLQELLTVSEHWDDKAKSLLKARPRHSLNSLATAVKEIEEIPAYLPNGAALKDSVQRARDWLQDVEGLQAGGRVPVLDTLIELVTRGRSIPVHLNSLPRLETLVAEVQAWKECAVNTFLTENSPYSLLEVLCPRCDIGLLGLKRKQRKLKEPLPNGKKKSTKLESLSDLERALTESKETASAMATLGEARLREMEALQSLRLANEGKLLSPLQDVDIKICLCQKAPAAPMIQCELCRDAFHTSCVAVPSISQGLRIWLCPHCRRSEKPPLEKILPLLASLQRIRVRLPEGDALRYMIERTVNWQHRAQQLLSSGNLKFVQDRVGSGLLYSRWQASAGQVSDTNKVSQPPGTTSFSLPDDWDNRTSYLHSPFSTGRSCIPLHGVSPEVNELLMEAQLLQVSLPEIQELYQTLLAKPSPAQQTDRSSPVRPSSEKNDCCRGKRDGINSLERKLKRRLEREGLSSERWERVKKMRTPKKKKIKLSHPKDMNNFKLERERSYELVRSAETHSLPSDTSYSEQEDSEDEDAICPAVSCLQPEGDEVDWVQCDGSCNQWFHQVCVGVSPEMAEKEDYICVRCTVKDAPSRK
Lysine-specific demethylase 5B (Homo sapiens), sequence (Q9UGL1 whole entry): as the sequence (Q9UGL1 whole entry H499A/E501A) above, with A499H, A501E counted along it

| inhibition [1] | Drug metabolism [2] | inhibition [3] | Drug uptake [4] | inhibition [5] | inhibition [6] | Compound |
| --- | --- | --- | --- | --- | --- | --- |
| inactive | Metabolite_Notdetected | inactive | Tde | inactive | inactive | O=c1[nH]cnc2c(-n3cc(CCN4CCC5(CCc6ccccc65)CC4)cn3)cccc12 |
| inactive | Metabolite_Notdetected | inactive | Tde |  |  | O=c1[nH]cnc2c(-n3cc(CCN4CCC5(CCc6ccccc65)CC4)cn3)nccc12 |
